From PubChem BioAssay
VIM-2 inhibitor: VIM-2 metallo-beta-lactamase inhibitors, primary screen, biochemical, epi-absorbance readout, Pseudomonas aeruginosa enzyme; purified VIM-2, nitrocefin hydrolysis, epi-absorbance fluorescence; inhibition, % at 5.6 µM; actives 0.89% (n = 290,000); AID 1527, 2009;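 active = inhibition above the mean of all tested compounds plus 3 SD, cutoff set per screening run, cut at about 7.5% in these data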;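 note: red hydrolysis product quenches plate fluorescence so inhibitors raise well fluorescence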
IMP-1 inhibitor: IMP-1 metallo-beta-lactamase inhibitors, primary screen, biochemical, epi-absorbance readout, Pseudomonas aeruginosa enzyme; actives 0.45% (n = 290,000); AID 1556, 2009; metallo-beta-lactamase IMP-1 (Pseudomonas aeruginosa); inhibition, % at 5.6 µM; purified IMP-1, nitrocefin hydrolysis, epi-absorbance fluorescence;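 active = inhibition above the mean plus 3 SD of all compounds in the same screening run, cut at about 4.5% in these data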
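System: Purified recombinant IMP-1 metallo-beta-lactamase enzyme | Measured by: Fluorescence quenching readout, ex 480/em 530 nm | Replication: Singlicate | Incubation: 15 min preincubation plus 25 min reaction at 25 °C | Evaluation: Percent inhibition from optical density relative to buffer-blank wells | Benchmarks: DMSO with and without IMP-1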
TRPML3 agonist: human TRPML3 channel agonists, primary screen, cell-based, HEK293 TRPML3-YFP, Fluo-8 calcium fluorescence, 3 µM. Mucolipin-3 (Homo sapiens), Q8TDD5. 100% = the carbachol control signal. activation, % at 3 µM. actives 0.29% (n = 220,000). AID 1448, 2008;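 active = activation above its plate's cutoff, the mean activation of the plate's test wells plus 3 SD, cut at about 12% in these data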
Target sequence (Q8TDD5 whole entry, looked up): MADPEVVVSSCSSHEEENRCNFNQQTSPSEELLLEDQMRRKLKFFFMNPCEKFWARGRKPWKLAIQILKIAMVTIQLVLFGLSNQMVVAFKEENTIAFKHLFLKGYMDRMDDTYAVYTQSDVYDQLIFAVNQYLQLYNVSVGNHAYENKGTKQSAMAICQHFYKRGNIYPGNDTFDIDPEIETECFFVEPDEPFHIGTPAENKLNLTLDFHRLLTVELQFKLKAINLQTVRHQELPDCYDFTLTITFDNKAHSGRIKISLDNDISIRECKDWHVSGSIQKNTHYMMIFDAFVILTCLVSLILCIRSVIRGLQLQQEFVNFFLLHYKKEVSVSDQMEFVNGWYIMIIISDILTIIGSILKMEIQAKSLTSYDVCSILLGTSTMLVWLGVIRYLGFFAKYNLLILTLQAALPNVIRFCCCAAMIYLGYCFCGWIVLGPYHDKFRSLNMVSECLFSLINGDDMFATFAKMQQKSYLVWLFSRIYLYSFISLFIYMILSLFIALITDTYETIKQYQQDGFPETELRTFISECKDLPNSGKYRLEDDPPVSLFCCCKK
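system = HEK293 cells stably carrying human TRPML3-YFP | doses = one concentration, 3 µM nominal, 0.3% DMSO | timing = dye loading 1 h 37 °C then 30 min ambient, 125 s read | detection = Fluo-8 calcium dye fluorescence, ex 470-495, em 515-575 nm | benchmarks = high control carbachol 87 µM, low control DMSO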
CRFR2-BP antag: antagonists of CRF-BP/CRF-R2 complex, primary screen, cell-based, HEK293, calcium dye fluorescence, uHTS. CRF-induced calcium fluorescence. inhibition, % at 11.8 µM. actives 0.59% (n = 350,000);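 active = inhibition of the ligand-induced calcium signal above about 50% at the single tested concentration, limit read from the data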
zfTRPN1 agonist: zebrafish TRPN1 channel agonists, primary screen, cell-based, HEK293, calcium fluorescence; transient receptor potential cation channel N1 (TRPN1/NompC), Danio rerio; HEK293 zebrafish TRPN1-YFP, Fluo-8 calcium fluorescence; 100% = response to 87 µM carbachol; activation, % at 3 µM; actives 0.18% (n = 220,000);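 active = activation above its plate's cutoff, the mean activation of test wells on that plate plus 3 SD, cut at about 19% in these data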
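Control set: carbachol 87 µM as high control, DMSO as low control; system: HEK293 stable line with zebrafish TRPN1-YFP; read-out: % activation versus carbachol response; detection: intracellular calcium fluorescence with Fluo-8; doses: single test compound dose, 3 µM nominal, 0.3% DMSO; schedule: dye 1 h 37 °C plus 30 min RT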
CRFBP-R2 agonist: agonists of CRF-BP/CRF-R2 complex, primary screen, cell-based, HEK293, calcium dye fluorescence, uHTS; activation, % at 13.2 µM; calcium dye fluorescence (FLIPR); percent of saturating CRF peptide response; CRF-binding protein / CRF receptor 2 complex (human); actives 0.46% (n = 350,000);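 active = activation of at least 50%, plus an integration ratio under a set limit after plate pattern correction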
Numbers stand for hits; n = inactive; x = no result shown. Compounds with a hit are over-represented: about 2.1% of the library has one in this group of screens.

SMILES | VIM-2 inhibitor | IMP-1 inhibitor | TRPML3 agonist | CRFR2-BP antag | zfTRPN1 agonist | CRFBP-R2 agonist
CCc1cccc(C)c1NC(=O)C1=C(C(=O)O)CCCC1 | n | 7.8 | n | n | n | n
CC(=O)Oc1ccccc1C(=O)Nc1ccccc1 | x | x | x | n | x | n
COC(=O)c1ccc(CNC(=O)C2CCC(=O)N(CCCc3ccccc3)C2)cc1 (stereo not drawn) | n | n | x | n | x | n
C=CCCC(=O)N1CCC(n2nccc2NC(=O)c2ccc(OC)cc2)CC1 | n | n | x | 66.3 | x | n
N#CC1=C2CCCCC2(O)NC1=O (stereo not drawn) | x | x | x | n | x | n
CC(C)[C@H](NC(=O)OC(C)(C)C)C(=O)N/N=C/c1ccc2nccnc2c1 | n | n | n | 92 | n | n
Cc1cccc(NC(=O)NCc2cccnc2)c1C | n | n | x | n | x | n
C#CCN1c2ccccc2Sc2cccnc21 | n | n | x | n | x | n
COCCN1C(=O)/C(=C/c2ccc(N3CCCC3)cc2C)SC1=S | n | n | n | n | n | 181.6
CCOc1cc(N2CCOCC2)c(OCC)cc1NC(=O)c1ccc(C)cc1 | n | n | n | n | n | n
CCCCN(C)CCNC(=O)c1cc2c(=O)[nH]c3ccccc3c2n1C | 8.6 | n | x | n | x | n
CCC(=O)c1ccc(OCC(=O)NCCCN2CCOCC2)cc1 | x | x | x | 52 | x | n
Cc1ccc(Cn2c(N3CCNCC3)nc3c2c(=O)[nH]c(=O)n3C)cc1 | n | 27 | x | n | x | n
COc1cc2cc(CN(Cc3nnnn3Cc3ccco3)C3CCCCC3)c(=O)[nH]c2cc1OC | 9.3 | n | n | n | n | n
CCOc1ccccc1C(=O)NCC(=O)OCCOc1cccc(Cl)c1 | n | n | x | n | x | n
Cc1ccc(NC(=O)CSCC(=O)NC2=NCCS2)cc1 | x | x | x | n | x | n
O=C(NN1C(=O)C2C(c3ccccc3)C=CC(c3ccccc3)C2C1=O)c1ccncc1 (stereo not drawn) | n | 12 | n | n | n | n
O=C(Nc1ccc(Cl)cc1)c1cc(-c2cccs2)on1 | n | 15 | x | n | x | n
COc1cc(CN(C2CCCCC2C)S(=O)(=O)c2ccc(S(=O)(=O)NC3CC3)cc2)cc(OC)c1OC (stereo not drawn) | n | n | n | n | n | n
O=C(Cn1cc(C(F)(F)F)ccc1=O)NCC1CCCO1 (stereo not drawn) | x | x | x | n | x | n
Cc1nc2c(sc(=S)n2Cc2ccco2)c(=O)n1CC(=O)Nc1ccccc1F | n | 6.0 | x | n | x | n
Cc1ccc(C2=C(c3ccc([N+](=O)[O-])cc3)C(=O)OC2)cc1C | n | 13 | n | n | n | n
O=C(Nc1cc(C(F)(F)F)ccc1Cl)C(Sc1n[nH]c(=O)[nH]c1=O)c1ccccc1 (stereo not drawn) | n | n | n | n | n | n
OCc1nc2ccccc2n1CCCc1ccccc1 | x | x | x | n | x | n
CCOCCCn1c(SCc2nc3ccccc3s2)nc2ccccc2c1=O | n | n | n | n | n | 51
SMILES | VIM-2 inhibitor | IMP-1 inhibitor | TRPML3 agonist | CRFR2-BP antag | zfTRPN1 agonist | CRFBP-R2 agonist
Cc1ccc(C(=O)NC(=S)NNC(=O)c2ccccc2[N+](=O)[O-])cc1 | n | n | n | n | n | n
COC(=O)C1=C(C)NC(C)=C(C(=O)OC)C1/C=C/c1ccccc1 | n | n | n | 53 | n | n
C#CCOCCOCCOCCNc1nc(N2CCN(C(=O)CCCCCCCCCCNC(=O)[C@H]([C@@H](C)CC)n3cc(CCCCCN)nn3)CC2)nc(N2CCN(C(=O)CCCCCCCCCCNC(=O)[C@H](CO)n3cc(CCCCCN)nn3)CC2)n1 | x | x | x | n | x | 76.6
COc1ccc(/C(C)=N/NC(=O)c2nnn(-c3nonc3N)c2-c2cccs2)cc1 | n | n | x | n | x | n
CC(=O)c1cc(NC(=O)c2cccc(C(F)(F)F)c2)c(=O)oc1/C=C/N(C)C | n | n | n | n | n | 76
CCCC/C(O)=C1\C(=O)CC(C)(C)CC1=NCCCCCC(=O)O | n | n | n | n | n | n
Cc1ccc(C(=O)NC(=S)NNC(=O)c2ccc([N+](=O)[O-])cc2)cc1 | n | n | x | n | x | 94.0
COc1ccc2nc3ccccc3[n+]([O-])c2c1 | x | x | x | n | x | 58.3
CCn1nc(C)c(NC(=O)c2ccc(Cl)cc2)c1C | n | n | n | n | n | n
COc1ccccc1C(=O)NNC1=C(C(=O)C(F)(F)F)CCC1 | n | n | n | n | n | 62
Cc1c(-c2ccc(Cl)cc2)[n+](=O)c(-c2ccccc2)cn1[O-] | n | n | n | 111 | n | n
CC(C)N1C(=O)CC(Nc2cccc3cccc(N)c23)C1=O (stereo not drawn) | n | 12 | n | n | n | n
O=[N+]([O-])c1ccc2[nH]c(=S)sc2c1 | x | x | x | 59 | x | n
O=C(Cc1coc2cc(O)ccc12)N1CCN(S(=O)(=O)c2ccc(Br)cc2)CC1 | x | x | x | n | x | n
O=C(Nc1ccc(Nc2ccncc2)cc1)c1ccc(Nc2ccnc3ccc([N+](=O)[O-])cc23)cc1 | 36 | 21 | n | n | n | n
CCN(CC)c1ccc(/C=C/c2cccc[n+]2C)c(OC)c1 | n | n | x | n | x | 55
CCN(CC)CCCn1c2c(c(SCC(=O)N3CCc4ccccc43)nc1=O)CCC2 | x | x | x | n | x | n
COc1cc(Nc2cc(C)nc3ncnn23)cc(OC)c1 | n | n | n | n | n | n
N=c1c(C(=O)NCC2CCCO2)cc2c(=O)n3ccccc3nc2n1Cc1cccnc1 (stereo not drawn) | 8.0 | n | n | n | n | n
N#Cc1cccc(C(=O)Nc2cc(S(=O)(=O)N3CCOCC3)ccc2N2CCCC2)c1 | x | x | x | n | x | n
O=C(Cn1c(=O)c2cccn2c2ccccc21)NCCc1ccc(Cl)cc1 | n | 13 | x | n | x | n
CN1CCN(S(=O)(=O)c2ccc(Cl)cc2)CC1 | n | n | x | n | x | n
CCOC(=O)C(CCSC)Nc1nc(Cl)nc(Nc2ccc(Cl)cc2)n1 (stereo not drawn) | x | x | x | n | x | n
CC(NCC(=O)Nc1ccccc1C(=O)NC1CC1)c1ccc(Cl)cc1 (stereo not drawn) | x | x | x | n | x | n
CCCCn1c(N)c(N(CCC(C)C)C(=O)Cc2ccc(S(=O)(=O)N3CCOCC3)s2)c(=O)[nH]c1=O | x | x | x | 100 | x | n
CSc1nc(NCCOCCO)c2sc3nc(-c4ccco4)c4c(c3c2n1)CCC4 | n | n | n | n | n | n
CCC(=O)OCc1c(C(F)(F)F)nn(C)c1Sc1ccc(Cl)cc1 | n | n | n | n | n | n
